Measurements from ChEMBL document CHEMBL4270578, “Synthesis and cytotoxic studies of novel 5-phenylisatin derivatives and their anti-migration and anti-angiogenic evaluation” (Eur J Med Chem, 2018).
The source made the active and inactive calls. No cut-off for these calls is given here.

Columns and labels:
K562 [1] = assay: Induction of apoptosis in human K562 cells assessed as necrotic cells at 30 nM after 24 hrs by Annexin V-FITC/propidium iodide staining-based flow cytometric analysis (reference value: 0.1%); assay type: functional
K562 [2] = assay: Induction of morphological changes in human K562 cells assessed as cell shrinkage at 30 nM after 24 hrs; assay type: functional, cell-based
Summary of the method: (§1)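 K562 cells kept in RPMI-1640 with 10% FBS, 2.05 mM glutamine and penicillin/streptomycin at 37 °C, 5% CO2. Exposed to 30 nM drug alongside DMSO-treated controls. Cell morphology examined by microscopy.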

K562 [3] = assay: Induction of apoptosis in human K562 cells assessed as early apoptotic cells at 30 nM after 6 hrs by Annexin V-FITC/propidium iodide staining-based flow cytometric analysis (reference value: 1.9%); assay type: functional
K562 [4] = assay: Induction of apoptosis in human K562 cells assessed as late apoptotic cells at 300 nM after 6 hrs by Annexin V-FITC/propidium iodide staining-based flow cytometric analysis (reference value: 2.1%); assay type: functional
K562 [5] = assay: Induction of apoptosis in human K562 cells assessed as late apoptotic cells at 300 nM after 12 hrs by Annexin V-FITC/propidium iodide staining-based flow cytometric analysis (reference value: 2.1%); assay type: functional
K562 [6] = assay: Antiproliferative activity against human K562 cells after 48 hrs by MTT assay; assay type: functional, cell-based; conditions: K562, 48 h
Summary of the method: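 MTT assay on K562 cells (RPMI-1640, 10% FBS) plated at 5 × 10^4 cells/ml for 2 h, then exposed to 10–100,000 nM compound for 48 h. MTT (5 mg/mL stock) added for 4 h before absorbance read. Viability normalized to DMSO controls (100%); IC50 from nonlinear regression, three independent assays.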

HUVEC = assay: Cytotoxicity against HUVEC after 48 hrs by MTT assay; assay type: cell-based; conditions: Homo sapiens
K562 [7] = assay: Induction of apoptosis in human K562 cells assessed as viable cells at 30 nM after 6 hrs by Annexin V-FITC/propidium iodide staining-based flow cytometric analysis (reference value: 95.8%); assay type: functional; conditions: K562, 6 h, read-out: Activity
K562 [8] = assay: Induction of apoptosis in human K562 cells assessed as early apoptotic cells at 300 nM after 12 hrs by Annexin V-FITC/propidium iodide staining-based flow cytometric analysis (reference value: 2.2%); assay type: functional
K562 [9] = assay: Induction of apoptosis in human K562 cells assessed as late apoptotic cells at 30 nM after 6 hrs by Annexin V-FITC/propidium iodide staining-based flow cytometric analysis (reference value: 2.2%); assay type: functional
K562 [10] = assay: Induction of apoptosis in human K562 cells assessed as early apoptotic cells at 300 nM after 48 hrs by Annexin V-FITC/propidium iodide staining-based flow cytometric analysis (reference value: 2.2%); assay type: functional
K562 [11] = assay: Induction of apoptosis in human K562 cells assessed as late apoptotic cells at 300 nM after 24 hrs by Annexin V-FITC/propidium iodide staining-based flow cytometric analysis (reference value: 2.1%); assay type: functional
K562 [12] = assay: Induction of apoptosis in human K562 cells assessed as early apoptotic cells at 30 nM after 12 hrs by Annexin V-FITC/propidium iodide staining-based flow cytometric analysis (reference value: 1.9%); assay type: functional
K562 [13] = assay: Induction of apoptosis in human K562 cells assessed as viable cells at 300 nM after 12 hrs by Annexin V-FITC/propidium iodide staining-based flow cytometric analysis (reference value: 95.6%); assay type: functional; conditions: K562, 12 h, read-out: Activity
K562 [14] = assay: Induction of apoptosis in human K562 cells assessed as late apoptotic cells at 30 nM after 12 hrs by Annexin V-FITC/propidium iodide staining-based flow cytometric analysis (reference value: 2.2%); assay type: functional
K562 [15] = assay: Induction of apoptosis in human K562 cells assessed as late apoptotic cells at 300 nM after 48 hrs by Annexin V-FITC/propidium iodide staining-based flow cytometric analysis (reference value: 2.1%); assay type: functional
K562 [16] = assay: Induction of apoptosis in human K562 cells assessed as viable cells at 30 nM after 12 hrs by Annexin V-FITC/propidium iodide staining-based flow cytometric analysis (reference value: 95.8%); assay type: functional; conditions: K562, 12 h, read-out: Activity
K562 [17] = assay: Induction of apoptosis in human K562 cells assessed as early apoptotic cells at 30 nM after 48 hrs by Annexin V-FITC/propidium iodide staining-based flow cytometric analysis (reference value: 1.9%); assay type: functional
HepG2 [18] = assay: Anti-migratory activity against human HepG2 cells at 30 nM after 48 hrs by wound-healing assay relative to control; assay type: functional
Summary of the method: (§2)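 HepG2 cells seeded at 2 × 10^5 cells/well in DMEM and grown 24 h. Monolayer scratched with a 10 μl pipette tip, then PBS-washed three times. Treated with DMSO or compound (10, 30, 100 nM) at 37 °C, 5% CO2, imaged by microscopy at 0–48 h. Migration distance measured; inhibition ratio calculated against DMSO control.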

HepG2 [19] = assay: Anti-migratory activity against human HepG2 cells at 100 nM after 48 hrs by wound-healing assay relative to control; assay type: functional; summary of the method: as §2
K562 [20] = assay: Induction of apoptosis in human K562 cells assessed as viable cells at 300 nM after 24 hrs by Annexin V-FITC/propidium iodide staining-based flow cytometric analysis (reference value: 95.6%); assay type: functional; conditions: K562, 24 h, read-out: Activity
K562 [21] = assay: Induction of apoptosis in human K562 cells assessed as viable cells at 30 nM after 48 hrs by Annexin V-FITC/propidium iodide staining-based flow cytometric analysis (reference value: 95.8%); assay type: functional; conditions: K562, 48 h, read-out: Activity
K562 [22] = assay: Induction of apoptosis in human K562 cells assessed as necrotic cells at 300 nM after 12 hrs by Annexin V-FITC/propidium iodide staining-based flow cytometric analysis (reference value: 0%); assay type: functional
K562 [23] = assay: Induction of apoptosis in human K562 cells assessed as viable cells at 300 nM after 6 hrs by Annexin V-FITC/propidium iodide staining-based flow cytometric analysis (reference value: 95.6%); assay type: functional; conditions: K562, 6 h, read-out: Activity
HepG2 [24] = assay: Antiproliferative activity against human HepG2 cells after 48 hrs by MTT assay; assay type: functional, cell-based; conditions: HepG2, 48 h
K562 [25] = assay: Induction of morphological changes in human K562 cells assessed as elongation of cells at 30 nM after 6 hrs; assay type: functional, cell-based; summary of the method: as §1
K562 [26] = assay: Induction of apoptosis in human K562 cells assessed as viable cells at 300 nM after 48 hrs by Annexin V-FITC/propidium iodide staining-based flow cytometric analysis (reference value: 95.6%); assay type: functional; conditions: K562, 48 h, read-out: Activity
K562 [27] = assay: Induction of apoptosis in human K562 cells assessed as early apoptotic cells at 300 nM after 24 hrs by Annexin V-FITC/propidium iodide staining-based flow cytometric analysis (reference value: 2.2%); assay type: functional
K562 [28] = assay: Induction of apoptosis in human K562 cells assessed as necrotic cells at 30 nM after 48 hrs by Annexin V-FITC/propidium iodide staining-based flow cytometric analysis (reference value: 0.1%); assay type: functional
K562 [29] = assay: Induction of apoptosis in human K562 cells assessed as viable cells at 30 nM after 24 hrs by Annexin V-FITC/propidium iodide staining-based flow cytometric analysis (reference value: 95.8%); assay type: functional; conditions: K562, 24 h, read-out: Activity
K562 [30] = assay: Induction of apoptosis in human K562 cells assessed as necrotic cells at 300 nM after 48 hrs by Annexin V-FITC/propidium iodide staining-based flow cytometric analysis (reference value: 0%); assay type: functional

COc1ccc(CN2C(=O)C(=O)c3cc(-c4ccc(OC)cc4)ccc32)cc1
Activity (K562 [1]): 0.4% | Activity (K562 [2]): Active | Activity (K562 [3]): 2.1% | Activity (K562 [4]): 3.8% | Activity (K562 [5]): 5.9% | IC50 (K562 [6]): 30 nM | IC50 (HUVEC): 920 nM | viability at 0.03 µM (K562 [7]): 94.4% | Activity (K562 [8]): 5.7% | Activity (K562 [9]): 3.3% | Activity (K562 [10]): 85.2% | Activity (K562 [11]): 4.7% | Activity (K562 [12]): 3.1% | viability at 0.3 µM (K562 [13]): 88.1% | Activity (K562 [14]): 4% | Activity (K562 [15]): 10% | viability at 0.03 µM (K562 [16]): 92.8% | Activity (K562 [17]): 22.3% | Activity (HepG2 [18]): 26.9% | Activity (HepG2 [19]): 47.9% | viability at 0.3 µM (K562 [20]): 82.6% | viability at 0.03 µM (K562 [21]): 55.6% | Activity (K562 [22]): 0.4% | viability at 0.3 µM (K562 [23]): 93.6% | IC50 (HepG2 [24]): 50 nM | Activity (K562 [25]): Active | viability at 0.3 µM (K562 [26]): 4.7% | Activity (K562 [27]): 12.4% | Activity (K562 [28]): 1% | viability at 0.03 µM (K562 [29]): 88.5% | Activity (K562 [30]): 0%
